Experimental data taken from ChEMBL document CHEMBL5653631, “A Potent and Selective ULK1 Inhibitor Suppresses Autophagy and Sensitizes Cancer Cells to Nutrient Stress” (iScience, 2018).

Columns and labels:
[1] = target: T1, Myotonin-protein kinase (Homo sapiens) (UniProt Q09013); assay: Inhibition of human recombinant DMPK1 at 15 nM in presence of ATP by radiometric assay relative to control
T1 sequence (whole entry): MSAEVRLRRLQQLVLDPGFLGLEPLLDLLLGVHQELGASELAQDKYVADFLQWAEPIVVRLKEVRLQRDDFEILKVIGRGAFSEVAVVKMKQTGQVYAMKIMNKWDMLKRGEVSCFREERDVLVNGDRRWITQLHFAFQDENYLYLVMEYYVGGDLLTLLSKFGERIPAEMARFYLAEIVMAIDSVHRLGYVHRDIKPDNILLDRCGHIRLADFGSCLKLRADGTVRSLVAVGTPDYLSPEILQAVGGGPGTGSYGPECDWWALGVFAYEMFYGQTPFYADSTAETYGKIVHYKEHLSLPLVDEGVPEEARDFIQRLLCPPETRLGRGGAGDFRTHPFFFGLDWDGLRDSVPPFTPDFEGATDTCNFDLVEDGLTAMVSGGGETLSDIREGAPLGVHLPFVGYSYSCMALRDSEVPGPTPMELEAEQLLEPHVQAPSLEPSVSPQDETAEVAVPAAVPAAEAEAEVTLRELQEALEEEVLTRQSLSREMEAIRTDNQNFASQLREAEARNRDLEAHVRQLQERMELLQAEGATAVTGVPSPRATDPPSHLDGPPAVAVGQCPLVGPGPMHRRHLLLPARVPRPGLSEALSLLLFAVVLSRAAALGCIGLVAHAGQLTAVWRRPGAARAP

[2] = target: Phosphorylase b kinase gamma catalytic chain, skeletal muscle/heart isoform (Homo sapiens) (UniProt Q16816); assay: Inhibition of human recombinant PHKg1 at 15 nM in presence of ATP by radiometric assay relative to control
[3] = target: T2, Rhodopsin kinase GRK1 (Homo sapiens) (UniProt Q15835); assay: Inhibition of human recombinant RHOK at 15 nM related to control ULK1
T2 sequence (whole entry): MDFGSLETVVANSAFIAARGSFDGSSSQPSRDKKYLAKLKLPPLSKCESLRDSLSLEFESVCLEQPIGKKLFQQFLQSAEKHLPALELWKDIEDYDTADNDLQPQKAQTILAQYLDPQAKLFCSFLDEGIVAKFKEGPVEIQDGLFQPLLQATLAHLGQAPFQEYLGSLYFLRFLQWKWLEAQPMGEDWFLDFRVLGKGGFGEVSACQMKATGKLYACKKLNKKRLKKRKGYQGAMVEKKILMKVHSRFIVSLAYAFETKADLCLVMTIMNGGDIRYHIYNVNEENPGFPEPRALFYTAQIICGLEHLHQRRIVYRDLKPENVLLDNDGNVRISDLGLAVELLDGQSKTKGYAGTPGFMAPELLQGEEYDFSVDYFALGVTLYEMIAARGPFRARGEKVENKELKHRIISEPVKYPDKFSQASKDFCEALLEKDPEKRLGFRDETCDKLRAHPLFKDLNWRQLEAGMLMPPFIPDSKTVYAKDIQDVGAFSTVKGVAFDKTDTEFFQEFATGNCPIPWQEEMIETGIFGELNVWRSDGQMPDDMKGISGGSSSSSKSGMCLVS

[4] = target: Serine/threonine-protein kinase 26 (Homo sapiens) (UniProt Q9P289); assay: Inhibition of human recombinant MST4 at 40 nM in presence of ATP by radiometric assay relative to control
[5] = target: T3, Serine/threonine-protein kinase A-Raf (Homo sapiens) (UniProt P10398); assay: Inhibition of human recombinant ARAF at 40 nM related to control ULK1
T3 sequence (whole entry): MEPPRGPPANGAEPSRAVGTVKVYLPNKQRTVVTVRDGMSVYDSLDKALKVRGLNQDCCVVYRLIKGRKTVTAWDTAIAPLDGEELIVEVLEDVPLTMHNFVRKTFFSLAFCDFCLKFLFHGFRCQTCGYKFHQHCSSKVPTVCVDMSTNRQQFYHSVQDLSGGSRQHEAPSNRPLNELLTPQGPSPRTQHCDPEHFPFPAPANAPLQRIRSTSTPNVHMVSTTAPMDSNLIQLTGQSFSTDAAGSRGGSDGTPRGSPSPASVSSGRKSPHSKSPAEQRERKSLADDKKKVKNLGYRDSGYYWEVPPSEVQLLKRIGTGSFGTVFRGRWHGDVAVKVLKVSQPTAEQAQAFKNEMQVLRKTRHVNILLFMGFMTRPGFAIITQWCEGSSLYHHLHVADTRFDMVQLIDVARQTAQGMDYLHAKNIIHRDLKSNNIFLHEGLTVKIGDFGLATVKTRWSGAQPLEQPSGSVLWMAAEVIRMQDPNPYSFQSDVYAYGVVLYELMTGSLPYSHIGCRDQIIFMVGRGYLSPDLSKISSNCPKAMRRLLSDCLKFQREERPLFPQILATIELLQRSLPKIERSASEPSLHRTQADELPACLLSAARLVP
Method in brief: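 Radiometric activity assays in a panel of 327 human recombinant kinases, each run in duplicate at one inhibitor concentration. Activity remaining is expressed as percent of vehicle control, and percent inhibition is calculated as 100% minus percent activity remaining.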

[6] = target: Calcium/calmodulin-dependent protein kinase kinase 1 (Homo sapiens) (UniProt Q8N5S9); assay: Inhibition of human recombinant CaMKK1 at 40 nM related to control ULK1
[7] = target: Dual specificity mitogen-activated protein kinase kinase 2 (Homo sapiens) (UniProt P36507); assay: Inhibition of human recombinant MAP2K2 at 40 nM related to control ULK1
Chain of Dual specificity mitogen-activated protein kinase kinase 2 (Homo sapiens) (P36507 whole entry): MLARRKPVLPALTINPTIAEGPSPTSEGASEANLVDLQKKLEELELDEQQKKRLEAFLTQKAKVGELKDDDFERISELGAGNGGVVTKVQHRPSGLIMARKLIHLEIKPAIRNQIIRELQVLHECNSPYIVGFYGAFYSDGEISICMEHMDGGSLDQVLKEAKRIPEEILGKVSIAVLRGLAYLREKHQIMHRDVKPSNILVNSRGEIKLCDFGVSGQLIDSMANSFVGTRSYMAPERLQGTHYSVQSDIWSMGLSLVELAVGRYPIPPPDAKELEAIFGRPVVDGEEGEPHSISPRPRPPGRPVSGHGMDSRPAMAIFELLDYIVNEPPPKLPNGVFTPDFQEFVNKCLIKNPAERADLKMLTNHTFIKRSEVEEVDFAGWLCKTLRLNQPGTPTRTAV

Chain of Phosphorylase b kinase gamma catalytic chain, skeletal muscle/heart isoform (Homo sapiens) (Q16816 whole entry, looked up, canonical isoform): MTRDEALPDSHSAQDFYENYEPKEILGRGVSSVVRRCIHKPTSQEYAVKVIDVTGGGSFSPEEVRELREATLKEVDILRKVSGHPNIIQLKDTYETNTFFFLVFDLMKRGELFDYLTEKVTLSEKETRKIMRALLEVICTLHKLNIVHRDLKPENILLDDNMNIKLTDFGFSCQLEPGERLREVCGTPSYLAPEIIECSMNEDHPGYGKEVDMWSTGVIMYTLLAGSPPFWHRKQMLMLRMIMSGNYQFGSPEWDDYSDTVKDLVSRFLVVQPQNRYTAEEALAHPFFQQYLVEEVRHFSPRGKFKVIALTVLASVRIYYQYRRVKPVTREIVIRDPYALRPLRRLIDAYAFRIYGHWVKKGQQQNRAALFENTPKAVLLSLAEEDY
Chain of Serine/threonine-protein kinase 26 (Homo sapiens) (Q9P289 2-416 limits assumed): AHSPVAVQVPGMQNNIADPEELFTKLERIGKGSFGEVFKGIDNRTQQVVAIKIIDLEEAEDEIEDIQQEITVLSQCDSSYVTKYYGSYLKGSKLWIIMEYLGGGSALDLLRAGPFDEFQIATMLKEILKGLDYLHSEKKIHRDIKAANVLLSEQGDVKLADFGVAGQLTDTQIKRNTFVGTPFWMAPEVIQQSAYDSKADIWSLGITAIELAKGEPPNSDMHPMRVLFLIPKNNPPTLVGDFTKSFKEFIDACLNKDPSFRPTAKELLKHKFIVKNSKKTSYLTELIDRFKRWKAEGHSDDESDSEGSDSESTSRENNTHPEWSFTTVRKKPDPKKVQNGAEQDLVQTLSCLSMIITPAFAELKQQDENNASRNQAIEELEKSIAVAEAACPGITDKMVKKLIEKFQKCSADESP
Chain of Calcium/calmodulin-dependent protein kinase kinase 1 (Homo sapiens) (Q8N5S9 whole entry, looked up): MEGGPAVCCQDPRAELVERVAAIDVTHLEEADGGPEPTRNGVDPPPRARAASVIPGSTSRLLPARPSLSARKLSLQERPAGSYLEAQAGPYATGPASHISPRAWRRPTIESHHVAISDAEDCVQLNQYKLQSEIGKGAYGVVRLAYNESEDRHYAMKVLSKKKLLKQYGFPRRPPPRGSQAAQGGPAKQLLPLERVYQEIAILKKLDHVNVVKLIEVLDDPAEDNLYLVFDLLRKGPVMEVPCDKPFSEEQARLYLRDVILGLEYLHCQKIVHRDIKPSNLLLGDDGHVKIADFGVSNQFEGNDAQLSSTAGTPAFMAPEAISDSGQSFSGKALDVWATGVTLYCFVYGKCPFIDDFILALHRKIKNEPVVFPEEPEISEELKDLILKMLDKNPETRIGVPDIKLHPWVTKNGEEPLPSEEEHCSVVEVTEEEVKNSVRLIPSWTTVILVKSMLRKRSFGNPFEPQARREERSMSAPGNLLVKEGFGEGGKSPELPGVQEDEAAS

Row | inhibition [1] [%] | inhibition [2] [%] | fold change (FC) [3] | inhibition [4] [%] | fold change (FC) [5] | fold change (FC) [6] | fold change (FC) [7] | Structure (SMILES)
1 | 0 | 51 | 0 | – | – | – | – | CC(C)[C@H](NC(=O)c1cc(-c2cnn3cc(-c4ccc(OCCN5CCCCC5)cc4)cnc23)cs1)C(F)(F)F
2 | – | – | – | 0 | 0 | 0 | 0 | O=C(N[C@@H](C1CC1)C(F)(F)F)c1cc(-c2cnn3cc(-c4ccc(F)cc4)cnc23)cs1
